# From ChEMBL document CHEMBL1149397, “Trace amine-associated receptor agonists: synthesis and evaluation of thyronamines and related analogues” (J Med Chem, 2006)
# Activity calls are given as the source filed them. The calls are words filed in the database; no cut-off is given here.
# Legend:
# [1] = molecular target: Trace amine-associated receptor 1 (Rattus norvegicus, UniProt Q923Y9); assay: Activity at rat TAAR1 by measuring cAMP accumulation in HEK293 cells; assay type: functional, cell-based
# How it was run: (§1)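 HEK293 cells stably transfected with rat or mouse TAAR1, harvested and preincubated in Krebs-Ringer-HEPES with 200 µM IBMX. Then 1 h at 37 °C in KRH with 100 µM IBMX plus test compound, forskolin (10 µM) or DMSO vehicle. cAMP was measured by [³H]cAMP competitive binding after boiling, as % of forskolin control. EC₅₀ came from concentration-response curves, triplicate runs, averaged over experiments.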
# [2] = molecular target: Trace amine-associated receptor 1 (Mus musculus, UniProt Q923Y8); assay: Activity at mouse TAAR1 by measuring cAMP accumulation in HEK293 cells; assay type: functional, cell-based; how it was run: as §1
# Mus musculus [3] = assay: Hypothermia induction in C57BL/6J mice at 50 mg/kg, ip; assay type: functional, organism-based; set-up: dose 50 mg/kg
# How it was run: (§2)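 Male C57BL/6J mice, about 7-10 weeks old, dosed i.p. at 2, 10, 25 or 50 mg/kg. Vehicle was 100% DMSO, or 60-65% DMSO in saline for some compounds. Rectal temperature was taken before dosing and at 30, 60, 120, 180, 240 and 1440 min, with room at 19-21 °C. Groups were 2-4 mice, analysed by two-way ANOVA with Bonferroni post hoc tests (P < 0.05).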
# Mus musculus [4] = assay: Efficacy for hypothermia induction in ip dosed C57BL/6J mice; assay type: functional; how it was run: as §2
# Trace amine-associated receptor 1 (Rattus norvegicus, UniProt Q923Y9), sequence (Q923Y9 whole entry): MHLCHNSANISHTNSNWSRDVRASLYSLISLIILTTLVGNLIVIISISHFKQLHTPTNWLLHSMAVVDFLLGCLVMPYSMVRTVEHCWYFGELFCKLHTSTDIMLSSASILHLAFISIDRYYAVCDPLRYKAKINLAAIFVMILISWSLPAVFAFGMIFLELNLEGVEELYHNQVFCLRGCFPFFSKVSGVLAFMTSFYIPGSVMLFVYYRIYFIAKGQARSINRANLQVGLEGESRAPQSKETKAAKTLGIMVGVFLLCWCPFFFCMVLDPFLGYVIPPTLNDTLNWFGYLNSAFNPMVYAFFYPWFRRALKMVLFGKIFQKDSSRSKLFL
# Trace amine-associated receptor 1 (Mus musculus, UniProt Q923Y8), sequence (Q923Y8 whole entry): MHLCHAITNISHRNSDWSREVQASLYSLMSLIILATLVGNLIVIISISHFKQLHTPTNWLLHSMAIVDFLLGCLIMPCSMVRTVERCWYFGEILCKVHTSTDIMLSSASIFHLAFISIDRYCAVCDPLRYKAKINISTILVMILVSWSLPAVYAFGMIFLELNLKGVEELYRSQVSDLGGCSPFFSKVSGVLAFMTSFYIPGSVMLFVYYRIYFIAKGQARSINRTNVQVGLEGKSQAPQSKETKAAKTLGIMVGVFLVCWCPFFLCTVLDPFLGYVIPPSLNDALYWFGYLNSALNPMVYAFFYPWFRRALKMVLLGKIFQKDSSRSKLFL
SMILES,EC50 [1] [nM],EC50 [2] [nM],Activity (Mus musculus [3]),ED50 (Mus musculus [4]) [µmol/kg]
NCCc1ccc(OCCCCc2ccccc2)cc1,43,80,–,–
CNCCc1ccc(OCc2ccc(C(F)(F)F)cc2)cc1,61,12,Active,–
NCCc1ccc(OCc2ccccc2)c(I)c1,77,221,–,–
NCCc1ccc(Oc2ccc(O)c(I)c2)c(I)c1,–,1000,–,–
c1ccc(CNCCc2ccc(OCc3ccccc3)cc2)cc1,> 1000,> 1000,–,–
CNCCc1ccc(OCc2ccccc2)cc1,119,54,–,–
COc1cccc(COc2ccc(CCN)cc2)c1,141,194,–,–
CCCCNCCc1ccc(OCc2ccccc2)cc1,> 1000,> 1000,–,–
NCCc1ccc(OCC(=O)c2ccccc2)cc1,309,83,–,–
NCCc1ccc(OCc2ccc(C(F)(F)F)cc2)c(I)c1,> 1000,284,–,–
NCCc1ccc(OCc2ccccc2)cc1,209,168,–,–
NCCc1ccc(OCc2c(F)c(F)c(F)c(F)c2F)cc1,> 1000,> 1000,–,–
Cc1cc(C)cc(COc2ccc(CCN)cc2)c1,137,98,–,–
NCCc1ccc(Oc2ccccc2)c(I)c1,2.4,35,Active,30
NCCc1ccc(Oc2cc(I)c(O)c(I)c2)cc1,> 1000,> 1000,–,–
CNCCc1ccc(OCc2ccccc2)c(I)c1,68,106,–,–
CCCNCCc1ccc(OCc2ccccc2)cc1,> 1000,> 1000,–,–
CNCCc1ccc(Oc2ccc(O)cc2)c(I)c1,18,221,–,–
NCCc1ccc(OCCCc2ccccc2)cc1,89,102,–,–

SMILES,EC50 [1] [nM],EC50 [2] [nM],Activity (Mus musculus [3]),ED50 (Mus musculus [4]) [µmol/kg]
Cc1cc(CCN)ccc1Oc1ccc(O)cc1,33,116,Active,–
NCCc1cc(I)c(Oc2cc(I)c(O)c(I)c2)c(I)c1,–,> 1000,–,–
CN(C)CCc1ccc(OCc2ccccc2)cc1,> 1000,192,–,–
OCCc1ccc(Oc2ccc(O)cc2)c(I)c1,> 1000,> 1000,–,–
NCCc1ccc(OCc2ccc(F)cc2)cc1,72,38.5,–,–
NCCc1ccc(OCc2ccc([N+](=O)[O-])cc2)cc1,64,21.5,–,–
NCCc1ccc(Oc2ccc(O)c(I)c2)cc1,800,> 1000,–,–
NCCc1ccc(Oc2cc(I)c(O)c(I)c2)c(I)c1,> 1000,> 1000,–,–
NCCc1ccc(Oc2ccc(O)cc2)cc1 [THYRONAMINE],–,1000,–,–
CCNCCc1ccc(OCc2ccccc2)cc1,> 1000,71,–,–
COc1cc(COc2ccc(CCN)cc2)cc(OC)c1,333,123,–,–
NCCc1cc(I)c(Oc2ccc(O)cc2)c(I)c1,–,371,–,–
NCCc1ccc(Oc2ccccc2)cc1,38,296,–,–
CNCCc1ccc(Oc2ccc(OC)cc2)c(I)c1,107,> 1000,–,–
NCCc1ccc(OCc2ccc(C(F)(F)F)cc2)cc1,55,20.2,–,–
CNCCc1ccc(Oc2ccc(F)cc2)c(I)c1,2.7,32.5,Active,–
NCCc1ccc(OCCc2ccccc2)cc1,203,207,–,–
CNCCc1ccc(Oc2ccc(C(F)(F)F)cc2)c(I)c1,> 1000,> 1000,–,–
NCCc1cc(I)c(Oc2ccc(O)c(I)c2)c(I)c1,–,> 1000,–,–
